ChEMBL document CHEMBL1926554, “Diarylheptanoids from the seeds of Alpinia katsumadai as heat shock factor 1 inducers” (J Nat Prod, 2011)
Activity calls are given as the source filed them. The rule behind the calls is not given here.

Assays:
NCI-H460 [1] = test: Induction of HSF1 expression in human NCI-H460 cells at 1 uM after 24 hrs by Western blotting relative to control; type: functional
Procedure, shortened: (§1)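 NCI-H460 (human non-small-cell lung cancer) cells treated 24 h. Lysates run on SDS-PAGE, transferred to nitrocellulose, probed with antibodies to HSF1, HSP27 and HSP70, detected by ECL. Band signals normalized to β-actin and compared with untreated cells. Mean ± SD of three independent experiments done in triplicate, p < 0.05 versus untreated.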

NCI-H460 [2] = test: Induction of HSP27 expression in human NCI-H460 cells at 1 uM after 24 hrs by Western blotting relative to control; type: functional; procedure, shortened: as §1
NCI-H460 [3] = test: Induction of HSP70 expression in human NCI-H460 cells at 1 uM after 24 hrs by Western blotting relative to control; type: functional; procedure, shortened: as §1
NCI-H460 [4] = test: Cytotoxicity against human NCI-H460 cells after overnight incubation by MTT assay; type: cell-based
Procedure, shortened: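 Human non-small-cell lung cancer NCI-H460 cells. Cytotoxicity read by MTT assay. IC50 taken as the concentration (μM) giving 50% inhibition of cell growth.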

Compound	Activity (NCI-H460 [1])	Activity (NCI-H460 [2])	Activity (NCI-H460 [3])	fold change (FC) (NCI-H460 [1])	fold change (FC) (NCI-H460 [2])	fold change (FC) (NCI-H460 [3])	IC50 (NCI-H460 [4]) [µM]
O=C(/C=C/c1ccc(O)cc1)C[C@H](O)CCc1ccccc1	inactive	inactive	inactive	–	–	–	–
Oc1ccc(CC[C@H](O)C[C@H](O)/C=C/c2ccccc2)cc1	inactive	inactive	inactive	–	–	–	–
COc1cc(O)c(C(/C=C/CC(O)CCc2ccccc2)c2ccc(O)cc2)c(O)c1C(=O)/C=C/c1ccc(O)cc1 (mixture of isomers)	–	–	–	1.316	1.27	1.229	45.7
COc1cc(O)c(C(/C=C/CC(O)CCc2ccc(O)cc2)c2ccc(O)cc2)c(O)c1C(=O)/C=C/c1ccccc1 (mixture of isomers)	–	–	–	1.438	1.403	1.373	47.4
COc1cc(O)c(C(/C=C/CC(O)CCc2ccccc2)c2ccc(O)cc2)c(O)c1C(=O)/C=C/c1ccccc1 (mixture of isomers)	–	–	–	1.19	1.25	1.313	39.8
CC1=C(O)C(=O)C=C2C1=CC=C1[C@@]2(C)CC[C@@]2(C)[C@@H]3C[C@](C)(C(=O)O)CC[C@]3(C)CC[C@]12C [CELASTROL]	–	–	–	1.066	1.216	1.371	12.3
CC(=O)O[C@H]1C(=O)[C@@]2(C)[C@H]([C@H](OC(=O)c3ccccc3)[C@]3(O)C[C@H](OC(=O)[C@H](O)[C@@H](NC(=O)c4ccccc4)c4ccccc4)C(C)=C1C3(C)C)[C@]1(OC(C)=O)CO[C@@H]1C[C@@H]2O [PACLITAXEL]	–	–	–	–	–	–	8
